In PubChem BioAssay AID652011 (Sanford-Burnham Center for Chemical Genomics, 2013):
Several values for one entry are separate records, joined by “and”; a condition that tells them apart may be missing. Identical values can stand only once.

These molecules were tested against Hypoxia-inducible factor 1-alpha (Homo sapiens) (UniProt Q16665) (assay: HIF-1a and HIF-2a reporter inhibitors, SAR follow-up, cell-based, luminescence, MIAPaCa-2, 786-0, panel (AID 652011)). Conditions: MIAPaCa-2/PANC HIF reporter, luciferase luminescence, desferoxamine, overnight, HIF1a, run 2; at 99 µM (top of the series).
How it was run: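 Detection: luminescence, One-Glo; Reagent: desferoxamine; Incubation: overnight seeding and compound exposure, 37 °C, 5% CO2, 10-min detection.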

Sequence of Hypoxia-inducible factor 1-alpha (Homo sapiens) (Q16665 whole entry, looked up): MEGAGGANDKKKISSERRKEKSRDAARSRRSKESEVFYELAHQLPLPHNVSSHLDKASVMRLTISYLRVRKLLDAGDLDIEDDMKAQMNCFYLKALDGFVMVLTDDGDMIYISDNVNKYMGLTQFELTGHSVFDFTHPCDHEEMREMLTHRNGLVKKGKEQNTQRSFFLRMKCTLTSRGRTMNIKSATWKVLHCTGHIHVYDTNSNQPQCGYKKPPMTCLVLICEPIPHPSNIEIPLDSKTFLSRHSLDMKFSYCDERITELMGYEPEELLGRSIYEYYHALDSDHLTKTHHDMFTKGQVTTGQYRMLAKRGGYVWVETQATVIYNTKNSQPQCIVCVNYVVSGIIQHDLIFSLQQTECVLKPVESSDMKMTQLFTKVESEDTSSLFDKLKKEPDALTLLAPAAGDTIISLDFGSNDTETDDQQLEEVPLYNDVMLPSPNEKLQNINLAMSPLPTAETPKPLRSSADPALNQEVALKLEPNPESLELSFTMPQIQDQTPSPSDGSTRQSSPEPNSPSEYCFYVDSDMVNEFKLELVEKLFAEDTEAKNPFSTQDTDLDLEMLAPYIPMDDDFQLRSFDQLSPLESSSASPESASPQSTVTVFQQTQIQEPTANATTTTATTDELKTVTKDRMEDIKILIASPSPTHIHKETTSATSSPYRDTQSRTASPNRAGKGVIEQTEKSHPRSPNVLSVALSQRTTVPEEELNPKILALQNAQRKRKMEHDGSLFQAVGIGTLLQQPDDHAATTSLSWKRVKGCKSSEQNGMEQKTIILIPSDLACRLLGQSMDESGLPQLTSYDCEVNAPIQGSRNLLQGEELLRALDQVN

| SMILES | inhibition |
| --- | --- |
| COc1cccc(NC(=O)CCc2nc(-c3ccc(C(C)(C)C)cc3)no2)c1 | 81.2% |
| CCNC(=O)CCc1nc(-c2ccc(OCC)cc2)no1 | -42.2% |
| O=C(CCc1nc(-c2ccccc2)no1)NC1CC1 | -23.4% |
| CCCCc1ccc(-c2noc(CCC(=O)NC)n2)cc1 | 9.8% |
| CCOc1ccc(-c2noc(CCC(=O)NC)n2)cc1 | -24% |
| CCNC(=O)CCc1nc(-c2cccc(F)c2)no1 | -31.8% |
| CC(C)CNC(=O)CCc1nc(-c2ccc(C(C)(C)C)cc2)no1 | 2.19% |
| CC(C)NC(=O)CCc1nc(-c2ccc(C(C)(C)C)cc2)no1 | 26.5% |
| CC(C)c1ccc(-c2noc(CCC(=O)NC(C)(C)C)n2)cc1 | 38.8% |
| CC(C)(C)c1ccc(-c2noc(CCC(=O)NCc3ccco3)n2)cc1 | 93.7% and 85.5% |
| CCCCc1ccc(-c2noc(CCC(=O)NC(C)CC)n2)cc1 (stereo not given) | 58.1% |
| CCOc1ccccc1NC(=O)CCc1nc(-c2ccc(C(C)(C)C)cc2)no1 | 60% |
| CCCNC(=O)CCc1nc(-c2ccc(C(C)(C)C)cc2)no1 | 9.39% |
| CCNC(=O)CCc1nc(-c2ccc(C(C)(C)C)cc2)no1 | 10.5% and -4.06% |
| CNC(=O)CCc1nc(-c2ccc(C)cc2)no1 | 20.3% |
| CCc1ccc(-c2noc(CCC(=O)NC(C)CC)n2)cc1 (stereo not given) | -24.3% |
| CCC(C)NC(=O)CCc1nc(-c2ccccc2)no1 (stereo not given) | -19.7% |
| CC(C)(C)c1ccc(-c2noc(CCC(N)=O)n2)cc1 | 31.2% and -6.5% |
| CN(C)C(=O)CCc1nc(-c2ccc(C(C)(C)C)cc2)no1 | -8.56% and -52.1% |
| CC(C)(C)c1ccc(-c2noc(CCC(=O)NC3CCCC3)n2)cc1 | 81.4% |
